Results of several laboratories.
Lines come from different studies, so protocols differ.
Target: Adenosine receptor A3 (ADORA3, Homo sapiens, UniProt P0DMS8)
Sequence (P0DMS8 1-318, as in one of the studies): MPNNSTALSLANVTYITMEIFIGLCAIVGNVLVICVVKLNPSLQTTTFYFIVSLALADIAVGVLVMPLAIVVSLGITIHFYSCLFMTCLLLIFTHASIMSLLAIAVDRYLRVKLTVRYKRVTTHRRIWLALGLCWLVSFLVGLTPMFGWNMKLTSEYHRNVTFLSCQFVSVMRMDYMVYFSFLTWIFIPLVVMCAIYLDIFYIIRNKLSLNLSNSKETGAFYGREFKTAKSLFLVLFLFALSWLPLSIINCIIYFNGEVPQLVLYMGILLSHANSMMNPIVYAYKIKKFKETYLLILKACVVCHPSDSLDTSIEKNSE

| Structure (SMILES) | effect on | mode | technique | cells | concentration | measurement | result |
| --- | --- | --- | --- | --- | --- | --- | --- |
| C[C@H](C(=O)N[C@H]1COc2ccccc2[C@@H]1S(C)(=O)=O)c1ccc(F)cc1 | cell-free assay |  |  |  | 10 µM | inhibition | 11% |
| CC(C)N1CCC[C@H]1CNC(=O)c1cn(C2CCCC2)c(=O)c2c1c1ccccc1n2C | ligand displacement |  | radioligand |  | 10 µM | inhibition | 14% |
| CC(C)Cn1cnc2c(N)nc3ccccc3c21 | ligand displacement |  | radioligand |  | 10 µM | inhibition | 16% |
| CN(CCN1CCC(OC(=O)Nc2ccccc2-c2ccccc2)CC1)C(=O)c1ccc(CN2CCC(C(N)=O)CC2)cc1 | ligand displacement |  | radioligand |  | 1 µM | inhibition | -12% |
| CCOC(=O)[C@@]12C[C@@H]1[C@@H](n1cnc3c(N[C@H](C4CCC4)C4CC4)nc(I)nc31)[C@H](O)[C@@H]2O | ligand displacement |  | radioligand |  | 10 µM | inhibition | 88% |
| c1ccc(C(NCCNC(c2ccccc2)c2ccccc2)c2ccccc2)cc1 | cell-free assay |  |  |  | 10 µM | inhibition | 70% |
| COCc1c(-c2cc3cc(C)cc(OC)c3s2)c2c(N)ncnn2c1CN1CCNC(=O)C1 | ligand displacement |  | radioligand |  | 10 µM | inhibition | 39% |
| COCCN(CCOC)C(=O)[C@@]12C[C@@H]1[C@@H](n1cnc3c(N)nc(Cl)nc31)[C@H](O)[C@@H]2O | ligand displacement |  | radioligand |  | 10 µM | inhibition | 51% |
| O=C(Nc1cccnn1)N1CCN([C@@H]2CCOc3cc(C(F)(F)F)ccc32)CC1 | ligand displacement |  |  |  | 20 µM | inhibition | 25% |
| CCN(CC)CCCC[C@H](NC(=O)[C@H](CC(C)C)NC(=O)[C@H](C)NC(=O)[C@H](Cc1ccccc1)NC(=O)c1ccc(C(C)(C)C)cc1)C(=O)N[C@@H](CO)C(=O)OC | ligand displacement |  | radioligand |  | 10 µM | remaining binding | 96.9% |
| CCCCSC[C@@]12C[C@@H]1[C@@H](n1cnc3c(NC(C4CCCC4)C4CCCC4)nc(Cl)nc31)[C@H](O)[C@@H]2O | ligand displacement |  | radioligand |  | 10 µM | inhibition | 33% |
| CCNC(=O)[C@H]1O[C@@H](n2cnc3c(N)ncnc32)[C@H](O)[C@@H]1O | β-arrestin recruitment | agonist |  | HEK-293T |  | Emax | 99.5% |
| COc1ccc(S(=O)(=O)N2CCCCC2)cc1C | ligand displacement |  | radioligand |  | 10 µM | inhibition | < 30% |
